Screens from PubChem.
NSD2 inh – NSD2 histone methyltransferase inhibitors, primary screen, biochemical, AlphaScreen, single concentration, set 2; Histone-lysine N-methyltransferase NSD2 (Homo sapiens), O96028; NSD2 peptide methylation, 120 min; inhibition, % at 12.5 µM; hit rate 0.54% among 310,000; AID 743445, 2014
SR-BI DiI inh – inhibitors of SR-BI mediated HDL lipid uptake, primary screen, ldlA[mSR-BI] cells, fluorescence, single point | Scavenger receptor class B member 1 (Mus musculus), Q61009 | ldlA[mSR-BI] CHO cells, DiI-HDL uptake fluorescence, 3 h | inhibition, % at 12.5 µM | hit rate 0.96% among 320,000;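 active = mean replicate inhibition of at least 70% and a set share of replicates each scoring 70 or more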
Target sequence (Q61009 whole entry, looked up): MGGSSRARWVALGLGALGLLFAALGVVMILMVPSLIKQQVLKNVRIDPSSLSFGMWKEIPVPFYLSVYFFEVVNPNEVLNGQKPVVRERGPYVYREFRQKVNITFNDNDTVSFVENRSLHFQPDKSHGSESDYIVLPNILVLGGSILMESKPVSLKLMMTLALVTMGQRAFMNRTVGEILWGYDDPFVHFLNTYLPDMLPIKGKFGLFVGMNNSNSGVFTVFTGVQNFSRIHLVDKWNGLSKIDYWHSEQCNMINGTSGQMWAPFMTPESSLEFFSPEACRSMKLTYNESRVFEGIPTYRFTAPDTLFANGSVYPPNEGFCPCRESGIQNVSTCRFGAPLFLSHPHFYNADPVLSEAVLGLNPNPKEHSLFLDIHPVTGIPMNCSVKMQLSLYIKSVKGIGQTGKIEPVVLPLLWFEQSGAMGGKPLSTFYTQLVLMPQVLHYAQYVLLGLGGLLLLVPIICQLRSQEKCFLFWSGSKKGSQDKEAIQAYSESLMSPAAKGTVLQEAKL
DYRK1A inh – rat Dyrk1A kinase inhibitors, primary screen, biochemical, single point, plate reader; inhibition, % at 12.5 µM; Dual specificity tyrosine-phosphorylation-regulated kinase 1A (Rattus norvegicus), Q63470; ADP-Glo luminescence, NFATc1 peptide; AID 504441, 2011; hit rate 0.43% among 310,000
dFosB activator – activators of delta FosB homodimer, primary screen, biochemical, fluorescence polarization, TAMRA-CDK5 oligo, single point | Protein FosB (Mus musculus), P13346 | purified delta FosB; percent of positive-control signal above neutral wells | activation, % at 25 µM | hit rate 0.99% among 340,000 | AID 493131, 2011;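 active = mean activation above about 17%, with every replicate also reaching it, limit read from the data, passing the limit was not always enough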
SR-BI uptake up – activators of SR-BI mediated DiI-HDL uptake, primary screen, ldlA[mSR-BI] CHO cells, DiI fluorescence; 3 h; 100 = double the neutral-control signal; activation, % at 12.5 µM; hit rate 0.096% among 320,000; AID 504775, 2011;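 active = mean replicate activation of at least 60% and every replicate at or above 60%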
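System: CHO ldlA[mSR-BI] cells / Medium: HEPES-buffered (25 mM, pH 7.4) F12 plus 0.5% BSA / Probe or stimulus: labelled HDL, 10 µg/mL / Doses: single compound concentration, delivered by pin transfer / Schedule: 3 h, 37 °C / Measured by: DiI fluorescence, bottom read / Measure: cell-associated DiI fluorescence as measure of HDL uptake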
CDK5 inh – inhibitors of human CDK5/p35 kinase, primary screen, biochemical, single concentration; hit rate 0.01% among 330,000; inhibition, % at 10 µM; Recombinant CDK5/p35, ADP-Glo luminescence, 60 min; Cyclin-dependent kinase 5 (Homo sapiens) + Cyclin-dependent kinase 5 activator 1 (Homo …;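 active = highest replicate inhibition of at least 50% and at least 75% of replicates reaching 50%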
Numbers stand for hits; n = inactive; x = no result given. This is a sample that favours compounds with a hit; in the whole collection about 2.5% have one here. Cut-off read from the data, not from the text of the source, unless noted: active = inhibition above about 50%; inactive = the rest.

SMILES	NSD2 inh	SR-BI DiI inh	DYRK1A inh	dFosB activator	SR-BI uptake up	CDK5 inh
COc1ccc(NC(=O)C(CC(C)C)NC(=O)C2CCC(C)CC2)c(OC)c1 (centres undefined)	x	72	n	n	n	n
Cc1ccccc1OCC(=O)NCCCNC(=O)c1ccccn1	x	x	n	n	x	n
COc1cc(C(=O)N/N=C(\C)c2ccc(NC(=O)Cc3ccccc3)cc2)ccc1O	n	n	n	n	n	n
Cc1cc(NS(=O)(=O)c2ccc(NC(=O)CSc3nnc(-c4ccccn4)n3Cc3ccco3)cc2)nc(C)n1	n	x	x	x	x	x
O=C(c1ccco1)N(c1ccccn1)c1ccccn1	n	n	n	n	n	n
O=C(N/N=C\c1cc(Br)ccc1O)c1ccc(S(=O)(=O)N2CCCCC2)cc1	n	137	n	n	n	n
c1cc2ccc3ccc(-n4cnnn4)c4ccc(c1)c2c34	n	n	n	25	n	n
COc1ccc(/C=C/C(=O)NC(=S)Nc2ccc(S(=O)(=O)N=C(N)N)cc2)cc1OC	n	n	n	63	286	n
CC(C)(Cc1ccc(O)cc1)NC(=O)c1ccccc1	n	n	x	n	n	n
COCCNC(=O)c1cc(OC)c(OC)cc1[N+](=O)[O-]	n	n	n	n	n	n
Cn1c(N=Nc2ccc(N3CCOCC3)cc2)[n+](C)c2ccccc21	n	n	n	40	n	n
CCOc1ccc(CCNC(=O)CSC(=S)N2CCCC2)cc1OCC	n	n	n	n	n	n
Cc1cc(C(=O)N/N=C/c2cc(Br)ccc2OC(=O)c2ccccc2)n[nH]1	n	n	n	n	n	n
CC(C)C(=O)NC(NC(=S)Nc1cccc2cccnc12)C(Cl)(Cl)Cl (centres undefined)	n	74	n	n	n	n
CCOC(=O)c1c(NC(=O)COC(=O)c2cnccn2)sc(C(=O)NC)c1C	n	n	x	39	n	n
O=C(NNC(=O)c1cc(-c2ccncc2)nc2ccccc12)c1ccccc1O	n	94	n	n	n	n
COc1ccc(C(=O)Nc2cc3c4c(c2)C(C)C(=O)N4CCC3)cc1OC (centres undefined)	n	79	n	n	n	n
COC(=O)c1cnc(N)s1	n	n	n	n	n	n
O=C(N/N=C/c1cn(-c2cccs2)nc1-c1ccccc1)c1ccccc1Br	n	n	n	n	n	n
O=C(N/N=C/c1cc(Cl)ccc1O)c1ccc(Br)cc1	n	135	n	n	n	n
Cn1nnnc1Sc1ncnc2scc(-c3ccccc3)c12	x	n	n	n	n	n
CNc1c(NS(=O)(=O)c2ccc(F)c(Cl)c2)c(=O)oc2ccccc12	n	x	n	n	x	n
Cc1ccc(NC(=O)CC2SC(=O)NC2=O)cc1 (centres undefined)	n	n	n	n	n	n
COc1ccc2c(c1)C1NC(=S)NC(C)(O2)C1C(=O)Nc1ccc(Cl)cc1 (centres undefined)	n	80	n	n	n	n
O=C(Nc1ccc(OC(F)(F)F)cc1)C1CC(=O)N(Cc2ccco2)C1 (centres undefined)	n	n	n	n	n	n
SMILES	NSD2 inh	SR-BI DiI inh	DYRK1A inh	dFosB activator	SR-BI uptake up	CDK5 inh
COc1ccc(/C=N/n2c(=O)[nH]c3c([nH]c4ccc(F)cc43)c2=O)cc1CN1CCCCC1	n	n	n	31	n	n
COc1ccc(OC)c(NC(=O)c2cccc(C)c2[N+](=O)[O-])c1	n	72.5	n	n	n	n
Cc1cc(OCC(=O)Nc2ccc(N3CCCC3)cc2)cc(C)c1Cl	n	87	n	65	n	n
O=C(c1cccc(N2CCCC2=O)c1)N1CCN(c2cccc(Cl)c2)CC1	n	n	n	n	n	n
Cc1cccc(NC(=S)NNC(=O)Cc2ccccc2)c1	n	n	n	n	211.4	n
CC1=NN(c2ccccc2)C(=O)/C1=C/c1cc(C)n(C2CC2)c1C	n	71.6	n	n	n	n
Cc1nc([N+](=O)[O-])c(C(=O)OCc2ccccc2Br)n1C	n	n	n	n	n	n
CC(=O)Nc1cccc(-c2ccnc3c2CC(C(=O)NCC2CCOCC2)O3)c1 (centres undefined)	n	x	x	x	x	x
COc1ccc(-c2cc(C(=O)NCCc3ccc(S(N)(=O)=O)cc3)c3ccccc3n2)cc1	n	n	n	n	n	n
O=C(CCn1c(=S)[nH]c2cc3c(cc2c1=O)OCO3)NCc1ccccc1Cl	n	n	n	35	n	n
CN(C)c1ccc(C(=O)Nc2nc3c(s2)CCCC3)cc1	x	84	n	n	n	n
CCn1c2ccccc2c2cc(NC(=O)c3ccco3)ccc21	x	81.7	n	n	n	n
COCc1cc(N2CCOCC2)nc(-c2ccccc2)n1	n	n	n	n	n	n
CCOc1ccc(N=C2SC(C(=O)Nc3ccccc3C#N)C(N)=C2C(=O)Nc2ccc(Cl)cc2)cc1 (centres undefined)	n	n	n	n	n	n
Cc1cc(=O)[nH]c(SCC(=O)Nc2ccc(F)c(F)c2)n1	n	x	x	x	x	x
CC(C)(C)OC(=O)N(Cc1ccccc1)Cc1cccc(OCc2cccc(NC(=O)c3ccccc3)c2)c1	x	73	x	n	n	n
COc1ccc(-c2noc(CN(C(=O)c3ccc4c(c3)OCO4)C(C)C)n2)cc1OC	n	n	n	n	n	n
CCOC(=O)C(=Cc1ccc(-c2ccsc2C(=O)OC)o1)C(=O)OCC	n	76	n	n	n	n
COc1ccc2oc(-c3ccc(NC(=O)c4ccc(N5CCOCC5)c([N+](=O)[O-])c4)cc3)nc2c1	n	n	n	n	n	n
CCCCOc1ccc(C(=O)Nc2cccc(-n3cnnn3)c2)cc1OC	n	75	n	n	n	n
CCOC(=O)C1=C(O)/C(=C/c2cc(OC)c(O)c(OC)c2)SC1=Nc1ccc(OC)cc1	n	85.9	n	n	n	n
CC(C)CC(=O)Nc1cc2c3c(c1)C(C)C(=O)N3CCC2 (centres undefined)	n	n	n	n	x	n
COc1ccc(Cl)cc1S(=O)(=O)N1CCN(C(=O)CSc2nc3ccccc3nc2N2CCCC2)CC1	n	x	x	x	x	x
CCCc1sc(N/N=C/c2ccccn2)nc1-c1ccc(Br)cc1	n	72	n	n	n	n
O=[N+]([O-])c1ccccc1/C=C/C=N/Nc1ccc(S(=O)(=O)Nc2ccc(Cl)cc2)cc1[N+](=O)[O-]	n	100	x	n	n	n
COc1ccc(C2=C(N)c3ccccc3C2=O)cc1	n	n	x	n	n	n
COc1ccc(NC(=O)NNC(=O)COc2ccc3ccccc3c2)cc1OC	n	n	n	n	n	n
